From ChEMBL document CHEMBL1131421, “Tetrahydro-isoquinoline-based factor Xa inhibitors” (J Med Chem, 1998)
pKi: −log10 of the molar value.

Assays:
Trypsin = Trypsin (Homo sapiens, UniProt P07477+P07478+P35030); assay: The inhibition constant against human trypsin; assay type: protein assay
Prothrombin [1] = molecular target: T1, Prothrombin (Homo sapiens, UniProt P00734); assay: The inhibition constant against human thrombin
[2] = The Anti-coagulant activity was tested by measuring activated partial thromboplastin time (aPTT); assay type: functional
Method in brief: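 Human citrated plasma (blood 9:1 with 0.11 mol/L sodium citrate, spun 3000 rpm 10 min, RT, used within 8 h) plus aPTT reagent and compound in DMSO (DMSO-only control), 3 min at 37 °C in a coagulometer; clotting time recorded at 1000, 200, 100, 10, 1 μM in plasma. ED200 (aPTT-doubling concentration) from nonlinear fit of y = a + b·x^c; quadruplicate determinations.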

Coagulation factor X = Coagulation factor X (Homo sapiens, UniProt P00742); assay: The inhibition constant against human Coagulation factor X
Coagulation factor X, sequence (P00742 41-179 limits assumed): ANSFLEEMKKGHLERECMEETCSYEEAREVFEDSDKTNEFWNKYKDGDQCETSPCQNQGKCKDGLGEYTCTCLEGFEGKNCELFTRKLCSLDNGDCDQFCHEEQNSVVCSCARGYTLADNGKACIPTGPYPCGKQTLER
Coagulation factor X, sequence (P00742 235-488 limits assumed): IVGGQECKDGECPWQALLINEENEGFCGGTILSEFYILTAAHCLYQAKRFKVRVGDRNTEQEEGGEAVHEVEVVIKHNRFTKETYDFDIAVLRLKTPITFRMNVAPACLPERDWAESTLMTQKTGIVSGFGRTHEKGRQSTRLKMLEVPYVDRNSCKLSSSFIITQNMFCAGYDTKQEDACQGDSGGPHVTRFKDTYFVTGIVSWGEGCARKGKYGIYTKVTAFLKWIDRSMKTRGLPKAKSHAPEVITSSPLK

Prothrombin [3] = molecular target: T1, Prothrombin; assay: The Anti-coagulant activity was tested by measuring thrombin clotting time (TT); assay type: functional
Method in brief: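 Thrombin clotting time in human citrated plasma (blood 9:1 with 0.11 mol/L citrate, spun 3000 rpm 10 min, stored RT ≤8 h); plasma with compound in DMSO or DMSO control incubated 2 min at 37 °C in coagulometer. Clotting measured at 500, 100, 50, 5, 0.5 μM in plasma; doubling concentration (ED200) obtained by nonlinear regression of y = a + b·x^c.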

Plasminogen = Plasminogen (Homo sapiens, UniProt P00747); assay: The inhibition constant against human plasmin
Plasminogen, sequence (P00747 97-580 limits assumed): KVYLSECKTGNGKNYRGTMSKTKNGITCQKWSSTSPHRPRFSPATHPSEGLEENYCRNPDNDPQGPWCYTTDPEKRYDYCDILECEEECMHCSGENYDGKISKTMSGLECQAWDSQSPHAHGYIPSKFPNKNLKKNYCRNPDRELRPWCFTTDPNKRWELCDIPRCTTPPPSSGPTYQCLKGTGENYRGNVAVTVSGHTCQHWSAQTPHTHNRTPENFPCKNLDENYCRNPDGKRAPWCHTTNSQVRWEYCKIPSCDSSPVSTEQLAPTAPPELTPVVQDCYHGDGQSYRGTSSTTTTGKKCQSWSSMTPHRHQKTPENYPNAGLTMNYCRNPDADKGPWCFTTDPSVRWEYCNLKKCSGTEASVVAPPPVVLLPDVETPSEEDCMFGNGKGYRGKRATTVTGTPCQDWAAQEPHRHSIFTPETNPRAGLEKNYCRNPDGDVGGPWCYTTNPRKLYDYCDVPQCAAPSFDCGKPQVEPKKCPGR
Plasminogen, sequence (P00747 581-810 limits assumed): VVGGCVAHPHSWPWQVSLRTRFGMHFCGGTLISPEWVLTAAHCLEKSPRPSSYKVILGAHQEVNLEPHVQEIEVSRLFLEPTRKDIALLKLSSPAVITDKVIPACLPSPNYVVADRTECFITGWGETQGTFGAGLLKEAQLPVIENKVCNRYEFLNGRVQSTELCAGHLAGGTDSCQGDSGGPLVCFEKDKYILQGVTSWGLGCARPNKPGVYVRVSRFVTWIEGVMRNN

Ki (Trypsin) | pKi (Prothrombin [1]) | pKi (Coagulation factor X) | ED200 (Prothrombin [3]) | pKi (Plasminogen) | SMILES | ED200 [2]
0.2 µM | < 4.00 | 7.59 | > 500 µM |  | COc1ccc(C(=N)N2CCC(Oc3ccc(C(Oc4ccc5c(c4)CN(C(=N)N)CC5)C(=O)O)cc3)CC2)cc1 (stereo not drawn) | 7 µM
0.08 µM | 4.70 | 7.52 | 70 µM |  | CCOC(=O)C(Oc1ccc2c(c1)CN(C(=N)N)CC2)c1ccc(OC2CCN(C(=N)CC)CC2)cc1 (stereo not drawn) | 10 µM
0.2 µM | 5.10 | 7.55 | 54 µM | 4.60 | CCOC(=O)C(Oc1ccc2c(c1)CN(C(=N)N)CC2)c1ccc(OC2CCN(C(=N)N)CC2)cc1 (stereo not drawn) | 3 µM
3 µM | 5.10 | 5.70 | 500 µM | 4.59 | CCOC(=O)C(Oc1ccc2c(c1)CN(C(=N)N)CC2)c1ccc(OC2CCOCC2)cc1 (stereo not drawn) | 250 µM
0.4 µM | 4.82 | 7.52 | 53 µM | 4.60 | CCOC(=O)C(Oc1ccc2c(c1)CN(C(=N)N)CC2)c1ccc(OC2CCN(C(C)=N)CC2)cc1 (stereo not drawn) | 3 µM
2 µM | < 4.00 | 7.26 | > 500 µM | 4.28 | CC(=N)N1CCC(Oc2ccc(C(Oc3ccc4c(c3)CN(C(=N)N)CC4)C(=O)O)cc2)CC1 (stereo not drawn) | 11 µM
10 µM | < 4.00 | 6.00 | > 500 µM | 5.00 | N=C(N)N1CCc2ccc(OC(C(=O)O)c3ccc(O[C@H]4CCNC4)cc3)cc2C1 (stereo partly drawn) | 50 µM
12 µM | < 4.00 | 5.52 | > 500 µM | 4.60 | N=C(N)N1CCc2ccc(OC(C(=O)O)c3ccc(OC4CCOCC4)cc3)cc2C1 (stereo not drawn) | > 500 µM
6 µM | < 4.00 | 5.70 | > 500 µM | 4.60 | N=C(N)N1CCc2ccc(OC(C(=O)O)c3ccc(OC4CCNCC4)cc3)cc2C1 (stereo not drawn) | 190 µM
2 µM |  |  |  | 4.96 | CC(=N)N1CC[C@H](Oc2ccc([C@H](Cc3ccc4ccc(C(=N)N)cc4c3)C(=O)O)cc2)C1.Cl [DX-9065A HYDROCHLORIDE HYDRATE] | 
9 µM | < 4.00 | 6.70 | 500 µM | 5.00 | C=CCOC(=O)N1CC[C@H](Oc2ccc(C(Oc3ccc4c(c3)CN(C(=N)N)CC4)C(=O)OCC)cc2)C1 (stereo partly drawn) | 200 µM
10 µM | < 4.00 | 5.52 | 200 µM | 5.00 | CCOC(=O)C(Oc1ccc2c(c1)CN(C(=N)N)CC2)c1ccc(OC2CCN(C(C)=O)CC2)cc1 (stereo not drawn) | 100 µM
0.2 µM | 5.30 | 7.68 | 32 µM |  | CCOC(=O)C(Oc1ccc2c(c1)CN(C(=N)N)CC2)c1ccc(OC2CCN(C(=N)c3ccc(OC)cc3)CC2)cc1 (stereo not drawn) | 6 µM
10 µM | < 4.00 | 6.70 | 90 µM | 4.30 | CCOC(=O)C(Oc1ccc2c(c1)CN(C(=N)N)CC2)c1ccc(O[C@H]2CCN(C3=CC(=O)CC(C)(C)C3)C2)cc1 (stereo partly drawn) | 24 µM
1 µM | < 4.00 | 6.70 | > 500 µM |  | N=C(N)N1CCc2ccc(OC(C(=O)O)c3ccc(O[C@H]4CCN(C(=N)N)C4)cc3)cc2C1 (stereo partly drawn) | 40 µM
10 µM | < 4.00 | 6.70 | > 500 µM | 4.30 | CC1(C)CC(=O)C=C(N2CC[C@H](Oc3ccc(C(Oc4ccc5c(c4)CN(C(=N)N)CC5)C(=O)O)cc3)C2)C1 (stereo partly drawn) | 200 µM
2 µM | < 4.00 | 7.00 | 100 µM |  | CCOC(=O)C(Oc1ccc2c(c1)CN(C(=N)N)CC2)c1ccc(O[C@H]2CCN(C(C)=N)C2)cc1 (stereo partly drawn) | 10 µM
 | 5.40 | 5.52 | > 500 µM | 4.85 | C=CCOC(=O)N1CCC(Oc2ccc(C(Oc3ccc4c(c3)CN(C(=N)N)CC4)C(=O)OCC)cc2)CC1 (stereo not drawn) | 260 µM
5 µM | < 4.00 | 6.40 | > 500 µM |  | CC(=O)N1CCC(Oc2ccc(C(Oc3ccc4c(c3)CN(C(=N)N)CC4)C(=O)O)cc2)CC1 (stereo not drawn) | 150 µM
3 µM | 4.80 | 5.70 | 71 µM | 4.60 | CCOC(=O)C(Oc1ccc2c(c1)CN(C(=N)N)CC2)c1ccc(OC2CCNCC2)cc1 (stereo not drawn) | 26 µM
2 µM | 4.89 | 6.70 | 300 µM | 4.35 | CCOC(=O)C(Oc1ccc2c(c1)CN(C(=N)N)CC2)c1ccc(O[C@H]2CCN(C(=N)N)C2)cc1 (stereo partly drawn) | 10 µM
10 µM | < 4.00 | 7.10 | > 500 µM |  | CC(=N)N1CC[C@H](Oc2ccc(C(Oc3ccc4c(c3)CN(C(=N)N)CC4)C(=O)O)cc2)C1 (stereo partly drawn) | 30 µM
0.2 µM | < 4.00 | 7.36 | > 500 µM | 4.36 | N=C(N)N1CCC(Oc2ccc(C(Oc3ccc4c(c3)CN(C(=N)N)CC4)C(=O)O)cc2)CC1 (stereo not drawn) | 9 µM
6 µM | < 4.00 | 6.40 | 140 µM | 4.40 | CCOC(=O)C(Oc1ccc2c(c1)CN(C(=N)N)CC2)c1ccc(O[C@H]2CCNC2)cc1 (stereo partly drawn) | 26 µM
10 µM | < 4.00 | 6.00 | 240 µM | 4.30 | C=CCN1CC[C@H](Oc2ccc(C(Oc3ccc4c(c3)CN(C(=N)N)CC4)C(=O)OCC)cc2)C1 (stereo partly drawn) | 27 µM
